Reference: ChEMBL document CHEMBL1137675, “Convenient one-pot synthesis of novel 2-substituted benzimidazoles, tetrahydrobenzimidazoles and imidazoles and evaluation of their in vitro antibacterial and antifungal activities” (2009)
Converted amounts (≈) assume the structure as drawn.

Key:
Trichoderma viride [1] = experiment: Antifungal activity against Trichoderma viride at 28 degC after 72 hrs; assay type: functional
Procedure, shortened: (§1)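 Filamentous fungi were kept on SDA at 28 °C. Spores from 7-day cultures were suspended in sterile normal saline to about 10⁵ cfu/ml, and about 0.1 ml was spread on SDA plates. Compounds were serially diluted two-fold in DMSO and impregnated on 8 mm discs, with a solvent control disc on each plate. Plates were held at 28 °C for 72 h or more, and inhibition zone diameter was read in mm.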

Staphylococcus aureus = experiment: Antibacterial activity against Staphylococcus aureus MSSA 22 at 37 degC after 24 hrs by filter paper disk method; assay type: functional; settings: for MIC: Staphylococcus aureus, MSSA 22, 24 h
Procedure, shortened: (§2)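 Compounds were taken from a 1 mg/ml DMSO stock and serially diluted two-fold over a 300 to 18.75 range, then loaded onto sterile 8 mm paper discs. Bacteria were grown overnight in nutrient broth at 37 °C, pelleted, and resuspended in sterile NSS to 10⁵ cfu/ml. About 0.1 ml was spread on NA plates. Plates were incubated 24 h at 37 °C with a solvent control disc, and inhibition zone diameter was read in mm.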

Helminthosporium [2] = experiment: Antifungal activity against Helminthosporium oryzae 2537 ICAR at 28 degC after 72 hrs; assay type: functional; procedure, shortened: as §1
Salmonella typhimurium = experiment: Antibacterial activity against Salmonella Typhimurium MTCC 98 at 37 degC after 24 hrs by filter paper disk method; assay type: functional, Salmonella enterica subsp. enterica serovar Typhimurium; settings: for MIC: Salmonella enterica, MTCC 98, 24 h; procedure, shortened: as §2
Bacillus subtilis = experiment: Antibacterial activity against Bacillus subtilis ATCC 6051 at 37 degC after 24 hrs by filter paper disk method; assay type: functional; settings: for MIC: Bacillus subtilis, ATCC 6051, 24 h; procedure, shortened: as §2
Aspergillus niger [3] = experiment: Antifungal activity against Aspergillus niger at 28 degC after 72 hrs; assay type: functional; procedure, shortened: as §1
Penicillium sp. [4] = experiment: Antifungal activity against Penicillium sp. at 28 degC after 72 hrs; assay type: functional; procedure, shortened: as §1
Candida albicans [5] = experiment: Antifungal activity against Candida albicans IOA-109 at 37 degC after 18 to 48 hrs; assay type: functional
Escherichia coli = experiment: Antibacterial activity against Escherichia coli K-12 at 37 degC after 24 hrs by filter paper disk method; assay type: functional; settings: for MIC: Escherichia coli, K-12, 24 h; procedure, shortened: as §2
Trichoderma viride [6] = experiment: Antifungal activity against Trichoderma viride at 30 ug/disk at 28 degC after 72 hrs; assay type: functional, organism-based
Procedure, shortened: (§3)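 Disc diffusion on SDA; cultures were kept at 28 °C. Spores from 7-day cultures were suspended in sterile normal saline ([…] NaCl as printed) and diluted to about 10⁵ cfu/ml; about 0.1 ml was spread per plate. 8 mm discs carried compound from a DMSO stock, alongside a solvent disc and a nystatin disc. After 72 h or more at 28 °C, inhibition-zone diameter was read in mm.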

Helminthosporium [7] = experiment: Antifungal activity against Helminthosporium oryzae 2537 ICAR at 30 ug/disk at 28 degC after 72 hrs; assay type: functional, organism-based; procedure, shortened: as §3
Aspergillus niger [8] = experiment: Antifungal activity against Aspergillus niger at 30 ug/disk at 28 degC after 72 hrs; assay type: functional, organism-based; procedure, shortened: as §3
Candida albicans [9] = experiment: Antifungal activity against Candida albicans IOA-109 at 30 ug/disk at 37 degC after 18 to 48 hrs; assay type: functional, organism-based
Procedure, shortened: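 Disc diffusion on SDA. Inoculum was grown overnight in SD broth at 37 °C, centrifuged, and resuspended in sterile NSS to 10⁵ cfu/ml; about 0.1 ml was spread per plate. 8 mm discs carried compound from a DMSO stock, alongside a solvent disc and a nystatin disc. After 18–48 h at 37 °C, inhibition-zone diameter was read in mm.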

Penicillium sp. [10] = experiment: Antifungal activity against Penicillium sp. at 30 ug/disk at 28 degC after 72 hrs; assay type: functional, organism-based; procedure, shortened: as §3

CCCCC/C=C\CC[C@H](O)CCCCCCCc1nc2cc(Cl)ccc2[nH]1
diameter of the inhibition zone (DIZ) (Trichoderma viride [1]): 8 mm | MIC (Trichoderma viride [1]; Trichoderma viride, 72 h): 37.5 µg/mL (≈ 92.6 µM) | diameter of the inhibition zone (DIZ) (Staphylococcus aureus): 21 mm | MIC (Staphylococcus aureus): 37.5 µg/mL (≈ 92.6 µM) | diameter of the inhibition zone (DIZ) (Helminthosporium [2]): 14 mm | MIC (Helminthosporium [2]; Helminthosporium, 72 h): 75 µg/mL (≈ 185 µM) | diameter of the inhibition zone (DIZ) (Salmonella typhimurium): 17 mm | MIC (Salmonella typhimurium): 37.5 µg/mL (≈ 92.6 µM) | diameter of the inhibition zone (DIZ) (Bacillus subtilis): 20 mm | MIC (Bacillus subtilis): 75 µg/mL (≈ 185 µM) | diameter of the inhibition zone (DIZ) (Aspergillus niger [3]): 14 mm | MIC (Aspergillus niger [3]; Aspergillus niger, 72 h): 37.5 µg/mL (≈ 92.6 µM) | diameter of the inhibition zone (DIZ) (Penicillium sp. [4]): 19 mm | MIC (Penicillium sp. [4]; Penicillium sp., 72 h): 37.5 µg/mL (≈ 92.6 µM) | diameter of the inhibition zone (DIZ) (Candida albicans [5]): 18 mm | MIC (Candida albicans [5]; Candida albicans, IOA-109): 37.5 µg/mL (≈ 92.6 µM) | diameter of the inhibition zone (DIZ) (Escherichia coli): 19 mm | MIC (Escherichia coli): 37.5 µg/mL (≈ 92.6 µM)

C=CCCCCCCCCc1nc2cc(Cl)ccc2[nH]1
diameter of the inhibition zone (DIZ) (Trichoderma viride [1]): 10 mm | MIC (Trichoderma viride [1]; Trichoderma viride, 72 h): 37.5 µg/mL (≈ 129 µM) | diameter of the inhibition zone (DIZ) (Staphylococcus aureus): 22 mm | MIC (Staphylococcus aureus): 37.5 µg/mL (≈ 129 µM) | diameter of the inhibition zone (DIZ) (Helminthosporium [2]): 15 mm | MIC (Helminthosporium [2]; Helminthosporium, 72 h): 75 µg/mL (≈ 258 µM) | diameter of the inhibition zone (DIZ) (Salmonella typhimurium): 14 mm | MIC (Salmonella typhimurium): 37.5 µg/mL (≈ 129 µM) | diameter of the inhibition zone (DIZ) (Bacillus subtilis): 19 mm | MIC (Bacillus subtilis): 75 µg/mL (≈ 258 µM) | diameter of the inhibition zone (DIZ) (Aspergillus niger [3]): 15 mm | MIC (Aspergillus niger [3]; Aspergillus niger, 72 h): 37.5 µg/mL (≈ 129 µM) | diameter of the inhibition zone (DIZ) (Penicillium sp. [4]): 19 mm | MIC (Penicillium sp. [4]; Penicillium sp., 72 h): 37.5 µg/mL (≈ 129 µM) | diameter of the inhibition zone (DIZ) (Candida albicans [5]): 18 mm | MIC (Candida albicans [5]; Candida albicans, IOA-109): 37.5 µg/mL (≈ 129 µM) | diameter of the inhibition zone (DIZ) (Escherichia coli): 20 mm | MIC (Escherichia coli): 75 µg/mL (≈ 258 µM)

CCCCC/C=C\CC[C@H](O)CCCCCCCc1ncc[nH]1
diameter of the inhibition zone (DIZ) (Trichoderma viride [1]): 6 mm | MIC (Trichoderma viride [1]; Trichoderma viride, 72 h): 75 µg/mL (≈ 234 µM) | diameter of the inhibition zone (DIZ) (Staphylococcus aureus): 15 mm | MIC (Staphylococcus aureus): 150 µg/mL (≈ 468 µM) | diameter of the inhibition zone (DIZ) (Helminthosporium [2]): 12 mm | MIC (Helminthosporium [2]; Helminthosporium, 72 h): 150 µg/mL (≈ 468 µM) | diameter of the inhibition zone (DIZ) (Salmonella typhimurium): 12 mm | MIC (Salmonella typhimurium): 75 µg/mL (≈ 234 µM) | diameter of the inhibition zone (DIZ) (Bacillus subtilis): 19 mm | MIC (Bacillus subtilis): 37.5 µg/mL (≈ 117 µM) | diameter of the inhibition zone (DIZ) (Aspergillus niger [3]): 14 mm | MIC (Aspergillus niger [3]; Aspergillus niger, 72 h): 150 µg/mL (≈ 468 µM) | diameter of the inhibition zone (DIZ) (Penicillium sp. [4]): 19 mm | MIC (Penicillium sp. [4]; Penicillium sp., 72 h): 150 µg/mL (≈ 468 µM) | diameter of the inhibition zone (DIZ) (Candida albicans [5]): 18 mm | MIC (Candida albicans [5]; Candida albicans, IOA-109): 75 µg/mL (≈ 234 µM) | diameter of the inhibition zone (DIZ) (Escherichia coli): 12 mm | MIC (Escherichia coli): 150 µg/mL (≈ 468 µM)

CCCCCC[C@@H](O)C/C=C\CCCCCCCc1nc2c([nH]1)CCCC2
diameter of the inhibition zone (DIZ) (Trichoderma viride [1]): 7 mm | MIC (Trichoderma viride [1]; Trichoderma viride, 72 h): 37.5 µg/mL (≈ 100 µM) | diameter of the inhibition zone (DIZ) (Staphylococcus aureus): 17 mm | MIC (Staphylococcus aureus): 75 µg/mL (≈ 200 µM) | diameter of the inhibition zone (DIZ) (Helminthosporium [2]): 11 mm | MIC (Helminthosporium [2]; Helminthosporium, 72 h): 150 µg/mL (≈ 400 µM) | diameter of the inhibition zone (DIZ) (Salmonella typhimurium): 12 mm | MIC (Salmonella typhimurium): 75 µg/mL (≈ 200 µM) | diameter of the inhibition zone (DIZ) (Bacillus subtilis): 19 mm | MIC (Bacillus subtilis): 75 µg/mL (≈ 200 µM) | diameter of the inhibition zone (DIZ) (Aspergillus niger [3]): 12 mm | MIC (Aspergillus niger [3]; Aspergillus niger, 72 h): 37.5 µg/mL (≈ 100 µM) | diameter of the inhibition zone (DIZ) (Penicillium sp. [4]): 16 mm | MIC (Penicillium sp. [4]; Penicillium sp., 72 h): 75 µg/mL (≈ 200 µM) | diameter of the inhibition zone (DIZ) (Candida albicans [5]): 17 mm | MIC (Candida albicans [5]; Candida albicans, IOA-109): 75 µg/mL (≈ 200 µM) | diameter of the inhibition zone (DIZ) (Escherichia coli): 15 mm | MIC (Escherichia coli): 150 µg/mL (≈ 400 µM)

NYSTATIN
inhibition zone (IZ) (Trichoderma viride [6]): 15 mm | MIC (Trichoderma viride [1]): 6 µg/mL | inhibition zone (IZ) (Helminthosporium [7]): 18 mm | MIC (Helminthosporium [2]): 12.5 µg/mL | inhibition zone (IZ) (Aspergillus niger [8]): 18 mm | MIC (Aspergillus niger [3]): 12.5 µg/mL | MIC (Penicillium sp. [4]): 6 µg/mL | MIC (Candida albicans [5]): 6 µg/mL | inhibition zone (IZ) (Candida albicans [9]): 20 mm | inhibition zone (IZ) (Penicillium sp. [10]): 20 mm
